In ChEMBL document CHEMBL3808283, “Biological Characterization and in Vivo Assessment of the Activity of a New Synthetic Macrocyclic Antifungal Compound” (J Med Chem, 2016):
In brackets after ≈: the same amount, converted by molar mass. Activity calls are given as the source filed them. The calls are words filed in the database; no cut-off is given here.

Experiments:
Cryptococcus neoformans [1] = test: Antifungal activity against Cryptococcus neoformans measured at 72 hrs by broth dilution assay; format: functional
In short: (§1)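 EUCAST broth microdilution, including the update for non-fermenting yeasts (Cryptococcus, Geotrichum), on clinical and reference yeast isolates. Incubated at 37 °C and read at 24, 48 and 72 h. MIC taken as the lowest concentration with no visible growth. For Cryptococcus and Geotrichum, MICs were read only once growth was visible in the control row.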

Candida albicans [2] = test: Upregulation of TAC1 gene expression in Candida albicans SC5314 at 3 uM after 45 mins by microarray method relative to control; format: functional
In short: (§2)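 Log-phase C. albicans SC5314 in liquid YEPD exposed to 3 µM final for 15 or 45 min; untreated controls taken at the same time points. Three biological replicates. RNA extracted by glass-bead/phenol-chloroform method and integrity checked. One-color Cy3-labeled cRNA (600 ng) hybridized 17 h at 65 °C to 8 × 15K arrays. Expression expressed as fold change versus control.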

[3] = Chemical stability in RPMI-1640 buffer at 2 mM up to 72 hrs at 30 degC by LC-UV-MS analysis; details: 2000 µM
Nakaseomyces glabratus [4] = test: Antifungal activity against Candida glabrata 70 measured at 72 hrs by broth dilution assay; format: functional; details: Nakaseomyces glabratus, 70, 72 h; in short: as §1
Candida albicans [5] = test: Antifungal activity against Candida albicans 53T measured at 72 hrs by broth dilution assay; format: functional; in short: as §1
Candida parapsilosis [6] = test: Fungicidal activity against Candida parapsilosis 81E at 40 uM after 24 to 48 hrs by time kill assay; format: functional, organism-based
In short: (§3)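 EUCAST broth microdilution at 37 °C. From wells at MIC, 2×, 4× and 8× MIC, 10 µL aliquots were taken, serially 10-fold diluted in saline and plated on Sabouraud dextrose agar. Plates were incubated at 37 °C for 24/48 h, and 48 h for Cryptococcus and Geotrichum. Done in duplicate, detection limit 10 CFU/mL. A drop of at least 3 Log10 CFU/mL from the initial inoculum in 24 h counts as fungicidal; a smaller drop counts as fungistatic.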

Candida albicans [7] = test: Upregulation of ARE2 gene expression in Candida albicans SC5314 at 3 uM after 45 mins by microarray method relative to control; format: functional; in short: as §2
Candida parapsilosis [8] = test: Antifungal activity against Candida parapsilosis 64E measured at 24 hrs by broth dilution assay; format: functional; details: Lodderomyces parapsilosis; in short: as §1
Candida albicans [9] = test: Upregulation of LCB4 gene expression in Candida albicans SC5314 at 3 uM after 45 mins by microarray method relative to control; format: functional; in short: as §2
Candida parapsilosis [10] = test: Antifungal activity against Candida parapsilosis 64E measured at 72 hrs by broth dilution assay; format: functional; details: Lodderomyces parapsilosis; in short: as §1
Candida tropicalis = test: Fungicidal activity against Candida tropicalis 86E assessed as reduction in CFU at 20 uM measured at 24 hrs by time kill assay relative to control; format: functional; in short: as §3
Candida albicans [11] = test: Upregulation of CRZ2 gene expression in Candida albicans SC5314 at 3 uM after 45 mins by microarray method relative to control; format: functional; in short: as §2
Candida albicans [12] = test: Antifungal activity against Candida albicans 4T measured at 24 hrs by broth dilution assay; format: functional; in short: as §1
Candida albicans [13] = test: Upregulation of CRZ2 gene expression in Candida albicans SC5314 at 3 uM after 15 mins by microarray method relative to control; format: functional; in short: as §2
Candida albicans [14] = test: Upregulation of orf19.3378 gene expression in Candida albicans SC5314 at 3 uM after 15 mins by microarray method relative to control; format: functional
In short: (§4)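 Log-phase cultures in liquid YEPD were exposed to 3 µM compound (final) for 15 or 45 min, with untreated controls sampled at the same times, in three biological replicates. Total RNA was extracted by glass-bead/phenol-chloroform disruption and integrity-checked. One-color Cy3-labelled cRNA (600 ng) was hybridized for 17 h at 65 °C to 8 × 15K arrays, and fold change was taken versus control.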

Magnusiomyces capitatus = test: Antifungal activity against Geotrichum capitatum measured at 72 hrs by broth dilution assay; format: functional; in short: as §1
Candida albicans [15] = test: Antifungal activity against Candida albicans 15T measured at 48 hrs by broth dilution assay; format: functional; in short: as §1
Candida albicans [16] = test: Upregulation of FCR1 gene expression in Candida albicans SC5314 at 3 uM after 15 mins by microarray method relative to control; format: functional; in short: as §2
Candida albicans [17] = test: Upregulation of orf19.4907 gene expression in Candida albicans SC5314 at 3 uM after 15 mins by microarray method relative to control; format: functional; in short: as §4
Candida albicans [18] = test: Antifungal activity against Candida albicans ATCC 60193 measured at 24 hrs by broth dilution assay; format: functional; details: ATCC 60193, 24 h; in short: as §1
Candida albicans [19] = test: Antifungal activity against Candida albicans 4T measured at 72 hrs by broth dilution assay; format: functional; in short: as §1
Candida albicans [20] = test: Upregulation of orf19.1438 gene expression in Candida albicans SC5314 at 3 uM after 45 mins by microarray method relative to control; format: functional; in short: as §2
Candida albicans [21] = test: Upregulation of orf19.3378 gene expression in Candida albicans SC5314 at 3 uM after 45 mins by microarray method relative to control; format: functional; in short: as §4
[22] = Antifungal activity against Geotrichum silvicola up to 96 hrs by broth dilution assay; format: functional
Candida albicans [23] = test: Upregulation of ARE2 gene expression in Candida albicans SC5314 at 3 uM after 15 mins by microarray method relative to control; format: functional; in short: as §2
Candida albicans [24] = test: Antifungal activity against Candida albicans ATCC 60193 measured at 48 hrs by broth dilution assay; format: functional; details: ATCC 60193, 48 h; in short: as §1
Candida albicans [25] = test: Antifungal activity against azole-susceptible Candida albicans isolate DSY294 in immunocompetent Balb/c mouse candidiasis model assessed as reduction in CFU count in kidney at 40 mg/kg/day, ip regime measured on day 7 post infection; format: functional, organism-based
In short: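 Immunocompetent BALB/c mice, groups of 10, were injected in the lateral tail vein with 7 × 10^4 CFU of C. albicans in 200 µL saline. Drug was given ip daily at 40 mg/kg/day in DMSO/PEG 400 2:1 (0.1 mg/mL, 100 µL). Kidneys were taken on day 7, homogenized and plated on YPD agar for 2 days at 30 °C. Read-out was CFU/g; Wilcoxon rank-sum test, P<0.05.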

Nakaseomyces glabratus [26] = test: Antifungal activity against Candida glabrata 70 measured at 48 hrs by broth dilution assay; format: functional; details: Nakaseomyces glabratus, 70, 48 h; in short: as §1
Candida albicans [27] = test: Antifungal activity against Candida albicans 53T measured at 48 hrs by broth dilution assay; format: functional; in short: as §1
Candida albicans [28] = test: Upregulation of orf19.1887 gene expression in Candida albicans SC5314 at 3 uM after 45 mins by microarray method relative to control; format: functional; in short: as §4
Cryptococcus neoformans [29] = test: Fungicidal activity against Cryptococcus neoformans at 40 uM measured at 72 hrs by time kill assay; format: functional, organism-based

With `C/C=C/CNC(=N)NCCCCCCCCN1CCCCCCCCNC(=N)NC1=O` the MIC (Cryptococcus neoformans [1]) was 20 µM (≈ 8.71 µg/mL), the “fold change (FC)” value (Candida albicans [2]) was 3.38 and the Stability [3] was “Stable”. The MIC (Nakaseomyces glabratus [4]) was > 80 µM, the MIC (Candida albicans [5]) was 5 µM (≈ 2.18 µg/mL) and the Activity (Candida parapsilosis [6]) was “Active”. For the same compound, the “fold change (FC)” value (Candida albicans [7]) was 2.88, the MIC (Candida parapsilosis [8]) was 20 µM (≈ 8.71 µg/mL) and the “fold change (FC)” value (Candida albicans [9]) was 3.69. For the same compound, the MIC (Candida parapsilosis [10]) was 40 µM (≈ 17.4 µg/mL), the inhibition at 20 µM (Candida tropicalis) was 99.9% and the “fold change (FC)” value (Candida albicans [11]) was 2.66. The MIC (Candida albicans [12]) was 5 µM (≈ 2.18 µg/mL), the “fold change (FC)” value (Candida albicans [13]) was 2.28 and the “fold change (FC)” value (Candida albicans [14]) was 5.32. For the same compound, the MIC (Magnusiomyces capitatus) was 10 µM (≈ 4.36 µg/mL), the MIC (Candida albicans [15]) was 5 µM (≈ 2.18 µg/mL) and the “fold change (FC)” value (Candida albicans [16]) was 2.86. The “fold change (FC)” value (Candida albicans [17]) was 3.9, the MIC (Candida albicans [18]) was 5 µM (≈ 2.18 µg/mL) and the MIC (Candida albicans [19]) was 5 µM (≈ 2.18 µg/mL). The “fold change (FC)” value (Candida albicans [20]) was 17.28, the “fold change (FC)” value (Candida albicans [21]) was 3.52 and the Activity [22] was “Active”. The “fold change (FC)” value (Candida albicans [23]) was 2.11, the MIC (Candida albicans [24]) was 5 µM (≈ 2.18 µg/mL) and the Activity (Candida albicans [25]) was “Active”. For the same compound, the MIC (Nakaseomyces glabratus [26]) was > 80 µM, the MIC (Candida albicans [27]) was 5 µM (≈ 2.18 µg/mL) and the “fold change (FC)” value (Candida albicans [28]) was 3.44. For the same compound, the Activity (Cryptococcus neoformans [29]) was “Active”.
